Consider one compound from ChEMBL document CHEMBL1137103, “4-Acylamino-and 4-ureidobenzamides as melanin-concentrating hormone (MCH) receptor 1 antagonists” (Bioorg Med Chem Lett, 2004).

Structures are written as SMILES.

Assay [1] is described as follows: Inhibitory activity against Histamine H2 receptor.
Assay [2] in a line: Inhibitory activity against Dopamine transporter. Also on record: species or system Homo sapiens.
Assay [3] has as its target T1, Melanin-concentrating hormone receptor 1 (Homo sapiens, UniProt Q99705). Description: Binding affinity against human Melanin-concentrating hormone receptor 1 stably transfected CHO cells was determined using scintillation proximity assay (SPA). Format: cell-based. In short, it runs like this:
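Scintillation proximity binding with CHO membranes incubated with PEI-treated WGA-coupled PVT SPA beads and tracer over various test-compound concentrations. Nonspecific binding defined with 1 µM MCH; IC50 derived.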

The target in assay [4] is D(1A) dopamine receptor (Homo sapiens) (UniProt P21728). Description: Inhibitory activity against Dopamine receptor D1 at 10 uM.
Chain of D(1A) dopamine receptor (Homo sapiens) (P21728 whole entry): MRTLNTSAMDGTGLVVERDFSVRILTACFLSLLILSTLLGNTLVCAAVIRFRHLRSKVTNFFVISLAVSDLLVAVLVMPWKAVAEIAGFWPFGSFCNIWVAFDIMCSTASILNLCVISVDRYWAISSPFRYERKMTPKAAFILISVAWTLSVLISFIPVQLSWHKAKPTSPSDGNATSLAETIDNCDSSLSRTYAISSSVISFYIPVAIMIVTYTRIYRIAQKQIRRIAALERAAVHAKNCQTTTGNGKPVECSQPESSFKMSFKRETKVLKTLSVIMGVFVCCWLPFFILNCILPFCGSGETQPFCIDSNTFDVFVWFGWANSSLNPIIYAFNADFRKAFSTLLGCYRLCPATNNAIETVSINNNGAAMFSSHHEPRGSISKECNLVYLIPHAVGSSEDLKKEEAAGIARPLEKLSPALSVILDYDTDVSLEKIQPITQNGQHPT
Assay [5] concerns the target D(2) dopamine receptor (Homo sapiens) (UniProt P14416). Description: Inhibitory activity against Dopamine receptor D2 at 10 uM.
Assay [6] deals with Mu-type opioid receptor (Homo sapiens) (UniProt P35372). Description: Inhibitory activity against Opioid receptor mu 1 at 10 uM.
Chain of Mu-type opioid receptor (Homo sapiens) (P35372 whole entry): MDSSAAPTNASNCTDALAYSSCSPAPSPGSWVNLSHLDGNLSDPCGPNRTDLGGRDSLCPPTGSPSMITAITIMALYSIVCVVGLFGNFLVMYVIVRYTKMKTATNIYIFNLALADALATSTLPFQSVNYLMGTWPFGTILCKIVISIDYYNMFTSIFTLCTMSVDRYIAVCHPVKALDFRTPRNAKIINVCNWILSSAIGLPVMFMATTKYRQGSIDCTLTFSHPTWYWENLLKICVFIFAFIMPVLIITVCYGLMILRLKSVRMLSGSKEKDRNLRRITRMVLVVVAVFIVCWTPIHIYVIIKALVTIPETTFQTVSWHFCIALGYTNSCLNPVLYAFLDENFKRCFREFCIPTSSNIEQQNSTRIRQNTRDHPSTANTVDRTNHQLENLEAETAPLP
The target in assay [7] is T1, Melanin-concentrating hormone receptor 1. Description: Binding affinity against human Melanin-concentrating hormone receptor 1 stably transfected CHO cells was determined using [125I]MCH as radioligand. Format: cell-based. In short, it runs like this:
(§1)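 Whole-cell binding in CHO cells expressing the human receptor with [125I]-MCH tracer. Nonspecific binding defined with 1 µM MCH. IC50 values from displacement by various concentrations of test compound.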

Assay [8] addresses Melanin-concentrating hormone receptor 2 (Homo sapiens, UniProt Q969V1). Description: Binding affinity against human Melanin-concentrating hormone receptor 2 stably transfected CHO cells was determined using [125I]MCH as radioligand. It counts as cell-based. In short, it runs like this: as §1
Assay [9] deals with T2, Adenosine receptor A3 (Homo sapiens) (UniProt P0DMS8).
T2 sequence (whole entry): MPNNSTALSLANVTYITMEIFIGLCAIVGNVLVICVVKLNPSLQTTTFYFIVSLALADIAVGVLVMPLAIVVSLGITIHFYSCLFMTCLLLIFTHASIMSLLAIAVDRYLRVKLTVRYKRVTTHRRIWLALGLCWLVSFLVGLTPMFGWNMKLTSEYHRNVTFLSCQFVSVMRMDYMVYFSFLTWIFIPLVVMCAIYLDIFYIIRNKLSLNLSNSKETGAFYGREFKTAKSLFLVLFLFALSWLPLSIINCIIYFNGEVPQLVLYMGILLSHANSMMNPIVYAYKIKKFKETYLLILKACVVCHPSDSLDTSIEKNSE
Description: Inhibitory activity against Adenosine A3 receptor at 10 uM.

For assay [10], the target named is Sigma non-opioid intracellular receptor 1 (Homo sapiens) (UniProt Q99720). Description: Inhibitory activity against Opioid receptor sigma 1 at 10 uM.
Chain of Sigma non-opioid intracellular receptor 1 (Homo sapiens) (Q99720 whole entry): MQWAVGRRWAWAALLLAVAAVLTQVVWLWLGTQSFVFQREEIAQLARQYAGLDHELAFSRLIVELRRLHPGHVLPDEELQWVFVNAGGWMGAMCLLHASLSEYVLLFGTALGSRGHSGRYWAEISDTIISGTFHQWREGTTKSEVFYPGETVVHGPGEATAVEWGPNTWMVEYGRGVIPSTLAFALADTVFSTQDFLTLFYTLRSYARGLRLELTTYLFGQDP
A short description of assay [11]: inhibitory activity against sodium channel (site 2) at 10 uM.
In assay [12] the target is T3, Muscarinic acetylcholine receptor M1 (Homo sapiens) (UniProt P11229).
T3 sequence (whole entry): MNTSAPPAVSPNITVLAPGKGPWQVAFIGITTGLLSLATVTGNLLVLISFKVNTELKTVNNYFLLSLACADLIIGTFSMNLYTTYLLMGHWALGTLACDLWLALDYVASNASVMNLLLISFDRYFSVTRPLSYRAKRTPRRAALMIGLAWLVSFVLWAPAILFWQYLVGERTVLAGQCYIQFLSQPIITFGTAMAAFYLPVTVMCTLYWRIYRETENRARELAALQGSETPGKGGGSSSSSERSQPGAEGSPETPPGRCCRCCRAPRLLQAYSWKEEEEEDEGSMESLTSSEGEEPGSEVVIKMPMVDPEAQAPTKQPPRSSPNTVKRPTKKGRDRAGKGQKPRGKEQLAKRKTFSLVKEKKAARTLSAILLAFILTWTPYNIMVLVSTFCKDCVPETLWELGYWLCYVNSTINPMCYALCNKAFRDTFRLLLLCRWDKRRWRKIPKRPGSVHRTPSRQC
Description: Inhibitory activity against Muscarinic acetylcholine receptor M1 at 10 uM.

The target in assay [13] is T4, Muscarinic acetylcholine receptor M2 (Homo sapiens) (UniProt P08172).
T4 sequence (whole entry): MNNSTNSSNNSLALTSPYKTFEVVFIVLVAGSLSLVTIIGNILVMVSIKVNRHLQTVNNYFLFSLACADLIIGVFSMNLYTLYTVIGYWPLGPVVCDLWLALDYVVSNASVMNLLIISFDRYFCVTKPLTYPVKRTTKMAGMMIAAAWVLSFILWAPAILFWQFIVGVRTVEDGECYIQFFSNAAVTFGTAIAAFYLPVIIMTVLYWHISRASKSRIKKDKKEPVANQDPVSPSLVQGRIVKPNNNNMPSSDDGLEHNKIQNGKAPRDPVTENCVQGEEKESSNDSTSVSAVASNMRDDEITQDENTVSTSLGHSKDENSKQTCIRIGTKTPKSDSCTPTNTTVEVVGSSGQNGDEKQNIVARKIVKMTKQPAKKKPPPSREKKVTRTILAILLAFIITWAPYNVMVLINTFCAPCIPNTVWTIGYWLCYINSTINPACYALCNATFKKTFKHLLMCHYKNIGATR
Description: Inhibitory activity against Muscarinic acetylcholine receptor M2 at 10 uM.

Assay [14] addresses Sodium-dependent noradrenaline transporter (Homo sapiens) (UniProt P23975). Description: Inhibitory activity against Norepinephrine transporter at 10 uM.
The nature of assay [15]: Inhibitory activity against 5-hydroxytryptamine 2A receptor.
Assay [16] deals with T1, Melanin-concentrating hormone receptor 1. Description: Antagonistic activity against human Melanin-concentrating hormone receptor 1 stably transfected CHO cells was determined using IP3 assay. Format: functional, cell-based. Put shortly:
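CHO whole cells expressing the human receptor, labelled with 5 µCi [3H]-myo-inositol in inositol-free culture medium. Phosphatidylinositol turnover stimulated by submaximal MCH in the presence of increasing ligand concentrations. Generated [3H]-inositol phosphates purified on anion-exchange resin; IC50 derived.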

Assay [17] in a line: Inhibitory activity against 5-hydroxytryptamine 2C receptor.

T1 sequence (Q99705 whole entry): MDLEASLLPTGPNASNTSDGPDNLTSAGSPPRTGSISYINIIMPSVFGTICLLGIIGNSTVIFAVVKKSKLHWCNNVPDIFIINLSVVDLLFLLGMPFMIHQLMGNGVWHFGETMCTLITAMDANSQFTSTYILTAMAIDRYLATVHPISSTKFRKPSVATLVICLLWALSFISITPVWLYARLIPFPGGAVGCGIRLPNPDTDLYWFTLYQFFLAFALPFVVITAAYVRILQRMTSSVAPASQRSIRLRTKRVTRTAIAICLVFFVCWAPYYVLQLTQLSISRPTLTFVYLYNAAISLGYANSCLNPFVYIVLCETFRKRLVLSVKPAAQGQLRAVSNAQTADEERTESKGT
Chain of Melanin-concentrating hormone receptor 2 (Q969V1 whole entry): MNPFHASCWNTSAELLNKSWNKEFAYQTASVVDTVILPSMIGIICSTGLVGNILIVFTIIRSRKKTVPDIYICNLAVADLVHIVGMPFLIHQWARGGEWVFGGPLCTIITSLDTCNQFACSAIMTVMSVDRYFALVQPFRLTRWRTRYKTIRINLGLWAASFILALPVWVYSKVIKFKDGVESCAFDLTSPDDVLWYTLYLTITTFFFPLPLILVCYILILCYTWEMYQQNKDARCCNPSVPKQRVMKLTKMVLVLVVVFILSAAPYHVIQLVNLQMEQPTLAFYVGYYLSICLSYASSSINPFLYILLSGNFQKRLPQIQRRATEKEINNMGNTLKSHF
Chain of Sodium-dependent noradrenaline transporter (Homo sapiens) (P23975 whole entry): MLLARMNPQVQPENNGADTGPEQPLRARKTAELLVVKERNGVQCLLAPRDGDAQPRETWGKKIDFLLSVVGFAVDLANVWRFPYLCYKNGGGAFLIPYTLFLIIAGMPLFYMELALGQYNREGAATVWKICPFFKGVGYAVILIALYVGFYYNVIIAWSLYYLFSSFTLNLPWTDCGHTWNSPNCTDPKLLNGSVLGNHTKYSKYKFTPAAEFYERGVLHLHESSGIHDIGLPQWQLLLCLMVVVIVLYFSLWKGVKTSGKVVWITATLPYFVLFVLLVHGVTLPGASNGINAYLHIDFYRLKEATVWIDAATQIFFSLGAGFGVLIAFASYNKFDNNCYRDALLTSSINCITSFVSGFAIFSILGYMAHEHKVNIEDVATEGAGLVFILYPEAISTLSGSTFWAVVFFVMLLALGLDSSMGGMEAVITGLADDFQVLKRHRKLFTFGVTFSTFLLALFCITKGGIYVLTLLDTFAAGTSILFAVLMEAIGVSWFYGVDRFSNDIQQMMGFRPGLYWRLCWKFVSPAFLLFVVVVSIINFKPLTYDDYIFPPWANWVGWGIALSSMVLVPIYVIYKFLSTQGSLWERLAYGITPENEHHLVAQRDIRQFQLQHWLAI
Chain of D(2) dopamine receptor (Homo sapiens) (P14416 whole entry): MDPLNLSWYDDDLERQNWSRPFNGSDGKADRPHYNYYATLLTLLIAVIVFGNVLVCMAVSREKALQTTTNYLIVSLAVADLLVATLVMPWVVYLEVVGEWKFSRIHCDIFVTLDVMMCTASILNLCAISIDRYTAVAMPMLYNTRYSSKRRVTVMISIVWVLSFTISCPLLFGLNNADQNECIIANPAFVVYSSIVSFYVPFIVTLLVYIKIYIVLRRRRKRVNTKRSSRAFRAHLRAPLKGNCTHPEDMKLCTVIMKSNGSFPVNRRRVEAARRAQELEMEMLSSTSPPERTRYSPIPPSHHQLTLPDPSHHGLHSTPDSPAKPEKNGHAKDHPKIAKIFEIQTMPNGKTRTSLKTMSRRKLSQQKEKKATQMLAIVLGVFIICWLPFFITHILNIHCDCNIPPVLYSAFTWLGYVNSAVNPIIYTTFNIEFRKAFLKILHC

As to `CCN(CC)CCNC(=O)c1ccc(NC(=O)Nc2ccc(OC(F)(F)F)cc2)cc1OC`, the half-maximal inhibitory concentration (IC50) in assay [1] was 2200 nM; in assay [2] it was 6900 nM; in assay [3], 150 nM; in assay [7], 50 nM; in assay [8], above 100000 nM; in [15], 1300 nM. For the same compound, the half-maximal inhibitory concentration (IC50) in [16] was found to be 260 nM; in assay [17], 310 nM. Further, the inhibition was 78% in assay [4]; 79% in assay [5]; 44% in [6]; 36% in [9]; 65% in assay [10]; 76% in [11]. Further, the values for the inhibition in assay [12], in assay [13] and in assay [14] were 72%, 46% and 67%, respectively.
